From ChEMBL document CHEMBL4673214, “Synthesis and antibacterial bioactivities of cationic deacetyl linezolid amphiphiles” (Eur J Med Chem, 2018)
Values after ≈ are worked out from the molar mass of the structure shown. Active and inactive are the calls of the source. The rule behind the calls is not given here.

Key:
Cell membrane [1] = assay: Induction of inner membrane permeabilization in Staphylococcus aureus ATCC 29213 at 20 ug/ml measured for 12 mins by propidium iodide staining based fluorescence microscopic analysis; conditions: dose 20.0 µg/ml
Procedure, shortened: (§1)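 Mid-log bacteria were washed and resuspended at ~10^8 CFU/mL and preincubated with propidium iodide (10 µM stock) for 30 min (S. aureus) or 40 min (E. coli). Fluorescence (ex 535/em 617 nm) was read on a plate for an 8 min baseline, then every 2 min for 12 min after compound at 20 µg/mL final. Water served as control.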

Cell membrane [2] = assay: Induction of cytoplasmic membrane depolarization in Staphylococcus aureus ATCC 29213 at 20 ug/ml measured for 12 mins by DiSC35 dye-based fluorescence assay; assay type: subcellular; conditions: dose 20.0 µg/ml
Procedure, shortened: (§2)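 Mid-log bacteria were washed and resuspended at ~10^8 CFU/mL: S. aureus in PBS, E. coli in 5 mM HEPES/5 mM glucose/100 mM KCl (1:1:1). Cells were loaded with diSC35 (10 µM stock) for 30 min (S. aureus) or 40 min (E. coli, plus EDTA). Fluorescence (ex 622/em 670 nm) was read for an 8 min baseline, then every 2 min for 12 min after compound at 20 µg/mL final. Water served as control.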

[3] = Hemolytic activity in sheep RBC incubated for 1 hr; assay type: ADME, cell-based, Ovis aries, Erythrocyte; conditions: sheep red blood cells (erythrocytes)
Procedure, shortened: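 Sheep RBCs were resuspended at 5% in PBS and mixed 3:1 with serial dilutions (2560 to 5 µg/mL, pre-mixing levels), then incubated 1 h at 37 °C. After centrifugation, supernatant A540 was read. Hemolysis % was calculated as (A−A0)/(Atotal−A0)×100, with untreated RBCs as 0% and 0.1% Triton X-100 as total lysis.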

Klebsiella pneumoniae [4] = assay: Antibacterial activity against carbapenem-resistant Klebsiella pneumoniae clinical isolate 10 assessed as reduction in bacterial growth incubated for 16 to 20 hrs by CLSI-based broth microdilution method; assay type: functional; conditions: time 16-20 hrs
Procedure, shortened: (§3)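 Clinical isolates tested by broth microdilution in cation-adjusted Mueller-Hinton broth. Cultures grown 4-6 h (~10^8 CFU/mL) were diluted to ~10^6 CFU/mL and mixed 1:1 with compound serial dilutions made from 256 down to 0.5 µg/mL (pre-mixing). Plates held at 37 °C for 16-20 h, then read for growth. Each concentration run in duplicate, whole experiment at least twice.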

Staphylococcus aureus [5] = assay: Antibiofilm activity against 24 hrs preformed biofilm of Staphylococcus aureus ATCC 29213 assessed as eradication of preformed biofilm incubated for 24 hrs by crystal violet staining assay; assay type: functional
Escherichia coli [6] = assay: Antibiofilm activity against 24 hrs preformed biofilm of Escherichia coli ATCC 25922 assessed as eradication of preformed biofilm incubated for 24 hrs by crystal violet staining assay; assay type: functional
Enterobacteriaceae [7] = assay: Antibacterial activity against NDM1 producing carbapenem-resistant Enterobacteriaceae clinical isolate 10 assessed as reduction in bacterial growth incubated for 16 to 20 hrs by CLSI-based broth microdilution method; assay type: functional; conditions: time 16-20 hrs; procedure, shortened: as §3
Klebsiella pneumoniae [8] = assay: Antibacterial activity against carbapenem-resistant Klebsiella pneumoniae clinical isolate 7 assessed as reduction in bacterial growth incubated for 16 to 20 hrs by CLSI-based broth microdilution method; assay type: functional; conditions: time 16-20 hrs; procedure, shortened: as §3
Escherichia coli [9] = assay: Antibiofilm activity against Escherichia coli ATCC 25922 assessed as inhibition of biofilm formation incubated for 24 hrs by crystal violet staining assay; assay type: functional
Procedure, shortened: (§4)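 Twofold serial dilutions in MHB received 1:1000-diluted exponential-phase bacteria and were incubated 24 h at 37 °C. Wells were rinsed, stained with 0.1% crystal violet for 10 min and dissolved in ethanol, and OD540 was read. MBIC80 was the concentration inhibiting 80% of biofilm formation versus untreated wells, taken from dose-response curves.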

Enterobacteriaceae [10] = assay: Antibacterial activity against NDM1 producing carbapenem-resistant Enterobacteriaceae clinical isolate 4 assessed as reduction in bacterial growth incubated for 16 to 20 hrs by CLSI-based broth microdilution method; assay type: functional; conditions: time 16-20 hrs; procedure, shortened: as §3
Enterobacteriaceae [11] = assay: Antibacterial activity against NDM1 producing carbapenem-resistant Enterobacteriaceae clinical isolate 9 assessed as reduction in bacterial growth incubated for 16 to 20 hrs by CLSI-based broth microdilution method; assay type: functional; conditions: time 16-20 hrs; procedure, shortened: as §3
Klebsiella pneumoniae [12] = assay: Antibacterial activity against carbapenem-resistant Klebsiella pneumoniae clinical isolate 8 assessed as reduction in bacterial growth incubated for 16 to 20 hrs by CLSI-based broth microdilution method; assay type: functional; conditions: time 16-20 hrs; procedure, shortened: as §3
Enterobacteriaceae [13] = assay: Antibacterial activity against NDM1 producing carbapenem-resistant Enterobacteriaceae clinical isolate 3 assessed as reduction in bacterial growth incubated for 16 to 20 hrs by CLSI-based broth microdilution method; assay type: functional; conditions: time 16-20 hrs; procedure, shortened: as §3
Enterobacteriaceae [14] = assay: Antibacterial activity against NDM1 producing carbapenem-resistant Enterobacteriaceae clinical isolate 5 assessed as reduction in bacterial growth incubated for 16 to 20 hrs by CLSI-based broth microdilution method; assay type: functional; conditions: time 16-20 hrs; procedure, shortened: as §3
Enterobacteriaceae [15] = assay: Antibacterial activity against NDM1 producing carbapenem-resistant Enterobacteriaceae clinical isolate 1 assessed as reduction in bacterial growth incubated for 16 to 20 hrs by CLSI-based broth microdilution method; assay type: functional; conditions: time 16-20 hrs; procedure, shortened: as §3
Klebsiella pneumoniae [16] = assay: Antibacterial activity against carbapenem-resistant Klebsiella pneumoniae clinical isolate 2 assessed as reduction in bacterial growth incubated for 16 to 20 hrs by CLSI-based broth microdilution method; assay type: functional; conditions: time 16-20 hrs; procedure, shortened: as §3
Enterobacteriaceae [17] = assay: Antibacterial activity against NDM1 producing carbapenem-resistant Enterobacteriaceae clinical isolate 8 assessed as reduction in bacterial growth incubated for 16 to 20 hrs by CLSI-based broth microdilution method; assay type: functional; conditions: time 16-20 hrs; procedure, shortened: as §3
Klebsiella pneumoniae [18] = assay: Antibacterial activity against carbapenem-resistant Klebsiella pneumoniae clinical isolate 4 assessed as reduction in bacterial growth incubated for 16 to 20 hrs by CLSI-based broth microdilution method; assay type: functional; conditions: time 16-20 hrs; procedure, shortened: as §3
Klebsiella pneumoniae [19] = assay: Antibacterial activity against carbapenem-resistant Klebsiella pneumoniae clinical isolate 9 assessed as reduction in bacterial growth incubated for 16 to 20 hrs by CLSI-based broth microdilution method; assay type: functional; conditions: time 16-20 hrs; procedure, shortened: as §3
Cell membrane [20] = assay: Induction of inner membrane permeabilization in Escherichia coli ATCC 25922 at 20 ug/ml measured for 12 mins by propidium iodide staining based fluorescence microscopic analysis; conditions: dose 20.0 µg/ml; procedure, shortened: as §1
Enterobacteriaceae [21] = assay: Antibacterial activity against NDM1 producing carbapenem-resistant Enterobacteriaceae clinical isolate 2 assessed as reduction in bacterial growth incubated for 16 to 20 hrs by CLSI-based broth microdilution method; assay type: functional; conditions: time 16-20 hrs; procedure, shortened: as §3
Klebsiella pneumoniae [22] = assay: Antibacterial activity against carbapenem-resistant Klebsiella pneumoniae clinical isolate 3 assessed as reduction in bacterial growth incubated for 16 to 20 hrs by CLSI-based broth microdilution method; assay type: functional; conditions: time 16-20 hrs; procedure, shortened: as §3
Klebsiella pneumoniae [23] = assay: Antibacterial activity against carbapenem-resistant Klebsiella pneumoniae clinical isolate 6 assessed as reduction in bacterial growth incubated for 16 to 20 hrs by CLSI-based broth microdilution method; assay type: functional; conditions: time 16-20 hrs; procedure, shortened: as §3
Staphylococcus aureus [24] = assay: Antibiofilm activity against Staphylococcus aureus ATCC 29213 assessed as inhibition of biofilm formation incubated for 24 hrs by crystal violet staining assay; assay type: functional; procedure, shortened: as §4
Klebsiella pneumoniae [25] = assay: Antibacterial activity against carbapenem-resistant Klebsiella pneumoniae clinical isolate 5 assessed as reduction in bacterial growth incubated for 16 to 20 hrs by CLSI-based broth microdilution method; assay type: functional; conditions: time 16-20 hrs; procedure, shortened: as §3
Klebsiella pneumoniae [26] = assay: Antibacterial activity against carbapenem-resistant Klebsiella pneumoniae clinical isolate 1 assessed as reduction in bacterial growth incubated for 16 to 20 hrs by CLSI-based broth microdilution method; assay type: functional; conditions: time 16-20 hrs; procedure, shortened: as §3
Escherichia coli [27] = assay: Antibacterial activity against Escherichia coli ATCC 25922 assessed as reduction in bacterial growth incubated 16 to 20 hrs by CLSI-based broth microdilution method; assay type: functional; conditions: time 16-20 hrs
Procedure, shortened: (§5)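 Broth microdilution following CLSI, in cation-adjusted Mueller-Hinton broth. Inoculum from a 4-6 h culture (~10^8 CFU/mL), diluted to ~10^6 CFU/mL. Water stocks were serially diluted in MHB (256 to 0.5 µg/mL) and mixed 1:1 with the inoculum. Plates ran 16-20 h at 37 °C. MIC was read visually. Each concentration was tested in duplicate, and the experiment was repeated at least twice.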

Cell membrane [28] = assay: Induction of cytoplasmic membrane depolarization in Escherichia coli ATCC 25922 at 20 ug/ml measured for 12 mins by DiSC35 dye-based fluorescence assay; assay type: subcellular; conditions: dose 20.0 µg/ml; procedure, shortened: as §2
Salmonella enterica = assay: Antibacterial activity against Salmonella enterica ATCC 8387 assessed as reduction in bacterial growth incubated for 16 to 20 hrs by CLSI-based broth microdilution method; assay type: functional; conditions: time 16-20 hrs; procedure, shortened: as §5
Enterobacteriaceae [29] = assay: Antibacterial activity against NDM1 producing carbapenem-resistant Enterobacteriaceae clinical isolate 6 assessed as reduction in bacterial growth incubated for 16 to 20 hrs by CLSI-based broth microdilution method; assay type: functional; conditions: time 16-20 hrs; procedure, shortened: as §3
Cell membrane [30] = assay: Induction of outer membrane permeabilization in Escherichia coli ATCC 25922 at 20 ug/ml measured for 12 mins by NPN dye based fluorescence assay; conditions: dose 20.0 µg/ml
Procedure, shortened: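 Mid-log E. coli in HEPES/glucose/KCl at ~10^8 CFU/mL was preincubated 40 min with N-phenylnaphthylamine (10 µM stock). Fluorescence (ex 350/em 420 nm) was read for an 8 min baseline, then every 2 min for 12 min after compound at 20 µg/mL final. Water served as control.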

Enterobacteriaceae [31] = assay: Antibacterial activity against NDM1 producing carbapenem-resistant Enterobacteriaceae clinical isolate 7 assessed as reduction in bacterial growth incubated for 16 to 20 hrs by CLSI-based broth microdilution method; assay type: functional; conditions: time 16-20 hrs; procedure, shortened: as §3
Staphylococcus aureus [32] = assay: Antibacterial activity against Staphylococcus aureus ATCC 29213 assessed as reduction in bacterial growth incubated for 16 to 20 hrs by CLSI-based broth microdilution method; assay type: functional; conditions: time 16-20 hrs; procedure, shortened: as §5
Staphylococcus aureus [33] = assay: Resistance ratio of compound MIC for Staphylococcus aureus ATCC 29213 after 20 passages to compound MIC for Staphylococcus aureus ATCC 29213 after 16 to 20 hrs by CLSI-based broth microdilution method; assay type: functional
Procedure, shortened: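 Serial passaging: after each 24 h MIC assay, cells grown at 1/2 MIC were transferred and the MIC assayed again, for 20 passages. Done with S. aureus, E. coli and MRSA. MIC plotted against days of passage. Experiment repeated twice.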

Escherichia coli [34] = assay: Bactericidal activity against early exponential phase of Escherichia coli ATCC 25922 at 6X MIC measured after 6 hrs by time-kill kinetic assay; assay type: functional, organism-based
Procedure, shortened: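 An overnight culture was diluted 1:10,000 in MHB and shaken at 225 rpm and 37 °C for 2 h (early exponential phase), then exposed to compound. Samples taken at intervals were centrifuged, resuspended in PBS, plated as tenfold dilutions on MHA and incubated overnight at 37 °C. CFU/mL were counted. Biological replicates were run.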

## CC(=O)NC[C@H]1CN(c2ccc(N3CCOCC3)c(F)c2)C(=O)O1 [LINEZOLID]
Cell membrane [1]
  Activity: inactive
Cell membrane [2]
  Activity: inactive
[3]
  HC50 at 1 h: 550 µg/mL
Klebsiella pneumoniae [4]
  MIC: > 64 µg/mL
Staphylococcus aureus [5]
  MBEC: >128 µg/mL
  MBEC80: >128 µg/mL
  MBEC90: >128 µg/mL
Escherichia coli [6]
  MBEC: >128 µg/mL
  MBEC80: >128 µg/mL
  MBEC90: >128 µg/mL
Enterobacteriaceae [7]
  MIC: > 64 µg/mL
Klebsiella pneumoniae [8]
  MIC: > 64 µg/mL
Escherichia coli [9]
  MBIC80: >128 µg/mL
  MBIC90: >128 µg/mL
Enterobacteriaceae [10]
  MIC: > 64 µg/mL
Enterobacteriaceae [11]
  MIC: > 64 µg/mL
Klebsiella pneumoniae [12]
  MIC: > 64 µg/mL
Enterobacteriaceae [13]
  MIC: > 64 µg/mL
Enterobacteriaceae [14]
  MIC: > 64 µg/mL
Enterobacteriaceae [15]
  MIC: > 64 µg/mL
Klebsiella pneumoniae [16]
  MIC: > 64 µg/mL
Enterobacteriaceae [17]
  MIC: > 64 µg/mL
Klebsiella pneumoniae [18]
  MIC: > 64 µg/mL
Klebsiella pneumoniae [19]
  MIC: > 64 µg/mL
Cell membrane [20]
  Activity: inactive
Enterobacteriaceae [21]
  MIC: > 64 µg/mL
Klebsiella pneumoniae [22]
  MIC: > 64 µg/mL
Klebsiella pneumoniae [23]
  MIC: > 64 µg/mL
Staphylococcus aureus [24]
  MBIC80: 26.8 µg/mL
  MBIC90: 36.1 µg/mL
Klebsiella pneumoniae [25]
  MIC: > 64 µg/mL
Klebsiella pneumoniae [26]
  MIC: > 64 µg/mL
Escherichia coli [27]
  MIC: > 64 µg/mL
Cell membrane [28]
  Activity: inactive
Salmonella enterica
  MIC: > 64 µg/mL
Enterobacteriaceae [29]
  MIC: > 64 µg/mL
Cell membrane [30]
  Activity: inactive
Enterobacteriaceae [31]
  MIC: > 64 µg/mL

## CCn1cc(C(=O)O)c(=O)c2cc(F)c(N3CCNCC3)cc21 [NORFLOXACIN]
Staphylococcus aureus [32]
  MIC: 1 µg/mL (≈ 3.13 µM)
Staphylococcus aureus [33]
  Ratio: 256

## CO[C@@]1(NC(=O)[C@H](C(=O)O)c2ccc(O)cc2)C(=O)N2C(C(=O)O)=C(CSc3nnnn3C)CO[C@@H]21
Escherichia coli [34]
  Activity: inactive
